Assay results from different studies.
Compare with care: the assays were run in different laboratories.
Observed: cell growth or viability

CCC1(OC(=O)C(C)c2ccc3cc(OC)ccc3c2)C(=O)OCc2c1cc1n(c2=O)Cc2cc3cc4c(cc3nc2-1)OCO4 (stereo not shown)  IC50 (HeLa; MTT): 2.18 µM
COc1cc2c3c(n(CCCNCCO)c(=O)c2cc1OC)-c1cc2c(cc1C3=O)OCO2  GI50 (UACC-62; SRB): 0.03 µM
CC1(C)C=Cc2cc(/C=C/C(=O)N3CCN(c4ccc(O)cc4)CC3)ccc2O1  viability (rat Primary cortical neuron; MTT; 1 µM, 12 h): 98%
O=C(Cc1ccc2ccccc2c1)N[C@@H](Cc1ccccc1)C(=O)N[C@H](Cc1ccccc1)C(=O)N[C@H](Cc1ccc(OP(=O)(O)O)cc1)C(=O)O  IC50 (HeLa; MTT; 48 h): 500 µM
CN[C@@H]1C[C@H]2O[C@@](C)([C@@H]1OC)n1c3ccccc3c3c4c(c5c6ccccc6n2c5c31)C(=O)NC4  GI50 (U2OS): 0.026 µM
CC1(C)C=Cc2cc(/C=C/C(=O)Oc3ccccc3)ccc2O1  viability (rat Primary cortical neuron; MTT; 1 µM, 12 h): 81%
C[S@@+]([O-])CCCCN=C=S  IC50 (Hepa-1c1c7; crystal violet; 48 h): 16.7 µM
COc1ccc(NC(=O)CC(Nc2ccc(OC)cc2)c2ccc3c(c2)C=CC(C)(C)O3)cc1 (stereo not shown)  viability (rat Primary cortical neuron; MTT; 1 µM, 12 h): > 80%
C[C@H]1CN(c2ccncc2NC(=O)c2ccc(F)c(-c3c(F)cccc3F)n2)C[C@@H](N)[C@@H]1O  GI50 (KMS-11; thymidine uptake): 0.123 µM
C[C@H]1CCC/C=C/[C@@H]2C[C@H](O)C[C@H]2[C@H](O)/C=C/C(=O)O1  EC50 (HeLa; ATP luminescence): 0.04 µM
